The source of these data is PMC4564109 (Journal of biomolecular screening, 2014).

Read-outs that look alike come from different tables or passages of the source.

For orientation: IC50 means the concentration at which inhibition is half-maximal.

In data set [1] the test system is NRK-52E cells. Kind of data set: Cell death assay. The class given is cell-based, rat. To be noted: for Protection against cisplatin-induced cell death (LDH release): cisplatin 60 μM, 24 h; for Cytotoxicity of the inhibitor: highest concentration tested. In a few lines: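 NRK-52E rat tubular epithelial cells were grown in DMEM with 5% FBS at 37 °C, 5% CO₂, and used within 1 d after confluence. Cells were seeded at 8000–10,000 per well, grown 24 h, then pre-incubated 2 h with serial dilutions of test compound. Cisplatin 60 μM was added, and LDH release was measured after 24 h with a CytoTox96 kit. Mean ± SD, n = 4.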

In data set [2] the target is T1, recombinant human DNase I (Homo sapiens, UniProt P24855).
T1 sequence (P24855 23-282): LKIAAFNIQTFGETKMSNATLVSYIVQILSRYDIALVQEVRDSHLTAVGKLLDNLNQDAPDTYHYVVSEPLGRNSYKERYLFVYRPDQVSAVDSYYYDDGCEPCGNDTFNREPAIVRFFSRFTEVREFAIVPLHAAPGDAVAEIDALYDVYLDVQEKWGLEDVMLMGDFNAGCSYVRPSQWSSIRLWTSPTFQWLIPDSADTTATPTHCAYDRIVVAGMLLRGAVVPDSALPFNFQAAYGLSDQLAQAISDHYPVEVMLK
Kind of data set: High-throughput DNase I screening assay. The format is biochemical. To be noted: for Type of inhibition according to Lineweaver–Burk plots: DNase I.

Data set [3] deals with LDH. The following applies: 1 μM and 100 μM.
Data set [4] addresses micrococcal nuclease (Staphylococcus aureus, UniProt P00644). Kind of data set: Plasmid incision assay. The class given is biochemical, bacterial. To be noted: 10 μM. In a few lines:
(§1)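 Plasmid incision: 1 μg pECFP plasmid in 2 mM CaCl₂, 5 mM MgCl₂, 10 mM Tris-HCl pH 7.4, 0.5 mM DTT, test compound in DMSO (1% final), nuclease added, 1 h at 37 °C. The reaction was stopped with SDS/EDTA and run on a 1% agarose TAE gel at 7 V/cm for 35 min. Ethidium bromide-stained supercoiled band was quantified densitometrically.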

Data set [5] concerns the target T2, recombinant murine EndoG (Mus musculus, UniProt O08600).
T2 sequence (O08600 45-294): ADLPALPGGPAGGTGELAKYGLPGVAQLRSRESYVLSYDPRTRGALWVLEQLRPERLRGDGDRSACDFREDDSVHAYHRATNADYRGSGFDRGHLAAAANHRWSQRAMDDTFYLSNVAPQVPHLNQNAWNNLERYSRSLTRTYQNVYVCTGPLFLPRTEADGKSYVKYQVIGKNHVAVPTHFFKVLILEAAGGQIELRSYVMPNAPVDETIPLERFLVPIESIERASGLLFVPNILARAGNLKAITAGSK
Kind of data set: HTS fluorescent probe assay with EndoG. The format is biochemical. To be noted: EndoG 0.14 μM; compared with DNase I. The procedure, abridged:
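Fluorescence was read kinetically at 37 °C, and mean velocity (mRFU/min) was taken over 20 min after background subtraction. Activity was expressed as a percentage of the DMSO control.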

Data set [6] in a line: Solubility in water. The class given is physicochemical.
Data set [7] concerns the target T3, DNase II (Sus scrofa, UniProt O62855).
T3 sequence (O62855 22-364): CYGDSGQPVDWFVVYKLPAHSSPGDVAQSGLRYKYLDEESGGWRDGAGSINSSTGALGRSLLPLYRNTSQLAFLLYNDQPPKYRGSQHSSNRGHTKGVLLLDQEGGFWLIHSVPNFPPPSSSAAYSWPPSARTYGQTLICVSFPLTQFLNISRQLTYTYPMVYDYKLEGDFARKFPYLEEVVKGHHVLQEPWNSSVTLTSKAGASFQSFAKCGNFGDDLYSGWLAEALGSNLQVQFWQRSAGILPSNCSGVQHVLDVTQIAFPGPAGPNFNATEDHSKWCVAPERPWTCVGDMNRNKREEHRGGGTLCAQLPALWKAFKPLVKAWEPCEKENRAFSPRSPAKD
Kind of data set: HTS fluorescent probe assay with DNase II. The format is biochemical. The following applies: DNase II 3.32 nM, pH 5.0; compared with DNase I.

Data set [8] relates to NRK-52E cells. Kind of data set: TUNEL assay of cisplatin-induced DNA fragmentation. The following applies: inhibitor 100 μM, 24 h cisplatin 60 μM. The format is cell-based, rat. In a few lines: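 Cells were exposed to cisplatin for 24 h in the presence of test compound at 100 μM, fixed in 5% formalin, TUNEL-stained with an in situ cell death detection kit, and counterstained with DAPI. Green-channel mean optical density for TUNEL-positive DNA damage was recorded over 10 independent fields per subset. Mean ± SD, n = 4.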

Data set [9] deals with SOD. Kind of data set: SOD Determination kit. To be noted: 1 μM and 100 μM. The class given is biochemical.
Data set [10] has as its target T4, RNase A (Bos taurus, UniProt P61823).
T4 sequence (P61823 27-150): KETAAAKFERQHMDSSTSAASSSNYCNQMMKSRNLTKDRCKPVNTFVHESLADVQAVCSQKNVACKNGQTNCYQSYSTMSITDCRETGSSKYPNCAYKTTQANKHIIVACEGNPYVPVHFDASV
Kind of data set: Ribonuclease A Detection kit. The following applies: 1 μM and 100 μM. The class given is biochemical.

Data set [11] deals with EndoG. Kind of data set: EndoG protein expression by quantitative immunohistochemistry. The class given is cell-based, rat. The following applies: NRK-52E cells, cisplatin 60 μM. The procedure, abridged: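 NRK-52E cells were fixed in 5% formalin and stained with rabbit anti-EndoG (1:200 in 0.5% BSA, 0.05% Tween-20, PBS), then AlexaFluor 647 anti-rabbit IgG (1:400), with DAPI counterstain. The control omitted the primary antibody. Red-channel mean optical density was recorded over 10 independent fields per subset. Mean ± SD, n = 4.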

The subject of data set [12] is protease. Kind of data set: Protease Fluorescent Detection kit. The format is biochemical. The following applies: 1 μM and 100 μM.
The target in data set [13] is Benzonase (Serratia marcescens, UniProt P13717). Kind of data set: Plasmid incision assay. The format is biochemical, bacterial. To be noted: 10 μM. The procedure, abridged:
as §1

Data set [14] deals with EndoG. Kind of data set: EndoG mRNA expression by real-time RT-PCR. The format is cell-based, rat. To be noted: NRK-52E cells, cisplatin. In general terms: Quantitative PCR measures a nucleic acid by following its amplification.
The mark [15] stands for this setting: read-out: IC50 against DNase I, DNase I 1.72 nM, 37 °C, HTS assay.

Sequence of Benzonase (P13717 22-266): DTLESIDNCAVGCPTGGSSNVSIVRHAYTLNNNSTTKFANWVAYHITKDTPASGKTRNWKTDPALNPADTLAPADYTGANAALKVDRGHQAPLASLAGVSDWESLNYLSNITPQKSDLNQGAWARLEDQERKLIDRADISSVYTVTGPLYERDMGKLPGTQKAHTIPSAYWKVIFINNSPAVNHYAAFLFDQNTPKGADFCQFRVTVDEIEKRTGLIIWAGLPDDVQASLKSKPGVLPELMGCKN

Consider “1,3-phenylene-bis-aminoguanidine hydrochloride [IG-17]”, for which, in data set [1], the “Protection against cisplatin-induced cell death (LDH release)” value was “some protection against cisplatin-induced cell death” and the “Cytotoxicity of the inhibitor” value was “significant cytotoxicity”. Also, the “Type of inhibition according to Lineweaver–Burk plots” value in data set [2] is given as “competitive inhibitors”. Moreover, in data set [2] (setting [15]), the IC50 is 8.93 µM. Also, the “Inhibition of LDH” value in data set [3] was “no inhibition activity was observed”. For the same compound, the “Inhibition of micrococcal nuclease (PIA)” value in [4] is “absence of inhibition”. Also, in data set [5], the “Suppression of EndoG activity” value is recorded as “suppress the activity”. Further, the Solubility in water result in data set [6] was “unlimited solubility in water”. Moreover, the “Suppression of DNase II activity” value in data set [7] is recorded as “suppress the activity”. In data set [8], the “Inhibition of cisplatin-induced DNA fragmentation (TUNEL)” value is reported as “marked inhibition”. In addition, in data set [9], the “Inhibition of SOD” value was “no inhibition activity was observed”. Besides, in [10], the “Inhibition of RNase A” value is “no inhibition activity was observed”. In addition, the EndoG protein expression entry in data set [11] is listed as “lower than the control level”. For the same compound, the Inhibition of protease result in data set [12] is reported as “no inhibition activity was observed”. Besides, in [13], the “Inhibition of Benzonase (PIA)” value is on record as “absence of inhibition”.
With “1,4-phenylene-bis-aminoguanidine hydrochloride [JR-132]”, in data set [1], the “Protection against cisplatin-induced cell death (LDH release)” value is “some protection against cisplatin-induced cell death” and the “Cytotoxicity of the inhibitor” value was “significant cytotoxicity”. Also, the “EndoG mRNA expression” value in data set [14] is on record as “significantly decreased”. In addition, the “Type of inhibition according to Lineweaver–Burk plots” value in data set [2] was “competitive inhibitors”. The IC50 in data set [2] (setting [15]) amounted to 2.73 µM. The “Inhibition of LDH” value in data set [3] is “no inhibition activity was observed”. For the same compound, the “Inhibition of micrococcal nuclease (PIA)” value in data set [4] is “absence of inhibition”. The “Suppression of EndoG activity” value in data set [5] is “suppress the activity”. Further, the Solubility in water result in data set [6] is given as “unlimited solubility in water”. Further, the “Suppression of DNase II activity” value in [7] is given as “suppress the activity”. Further, in data set [8], the “Inhibition of cisplatin-induced DNA fragmentation (TUNEL)” value is listed as “marked inhibition”. In addition, the “Inhibition of SOD” value in [9] is “no inhibition activity was observed”. In addition, the “Inhibition of RNase A” value in [10] is on record as “no inhibition activity was observed”. For the same compound, the EndoG protein expression result in data set [11] is listed as “significantly decreased”. In data set [12], the Inhibition of protease result is “no inhibition activity was observed”. Moreover, in data set [13], the “Inhibition of Benzonase (PIA)” value is “absence of inhibition”.
For the compound `O=C(O)CN(CCN(CC(=O)O)CC(=O)O)CC(=O)O` [EDTA, ethylenediaminetetraacetic acid, reference compound], the IC50 in data set [2] turned out to be 190 µM.
In the case of `[Cl-].[Cl-].[Zn+2]` [ZnCl2, reference compound], in [2] (setting [15]), the IC50 came to 18 µM.
